Two molecules from ChEMBL document CHEMBL1671615 (Antimicrob Agents Chemother, 2008) can be followed below.

Series [1] in a line: Clearance in BALB/c mouse at 4 to 5 mg/kg, iv administered as single bolus dose by HPLC. The series is classed as ADME, organism-based. Details: dose 4-5 mg/kg, route intravenous. The note with it: in vivo.
Series [2] relates to Serum. Description: AUC (OBS) in BALB/c mouse serum at 4 to 5 mg/kg administered as inhalable bolus dose by HPLC. Conditions: in vivo, inhaled_or_intranasal. Details: dose 4-5 mg/kg. In kind it is ADME, organism-based. Summed up: (§1)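 BALB/c mice (25–30 g, either sex, groups of 4) given 100 μg drug by dry-powder inhalation of spray-dried polylactide microparticles (~10 mg charged, fluidized by 30 actuations over 30 s, nose-only). Noncompartmental extravascular-bolus fit; mean ± SD.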

The nature of series [3]: Elimination rate constant in human THP1 cells at 3 ug/ml administered as microparticles after 10 mins by HPLC. The series is classed as ADME, cell-based. The note with it: THP-1 cells. In outline:
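THP-1 cells (10⁶/well) were differentiated with PMA for 14 h, washed, and rested 10 h. Microparticles (12 μg/ml, drug-equivalent 3 μg/ml) were added for 2 h, then washed out. Duplicate wells were lysed by freeze-thaw at serial times and analyzed by HPLC. A one-compartment model with no lag and first-order elimination was fitted.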

Series [4] has as its system Serum. Nature of the series: AUC (OBS) in BALB/c mouse serum at 4 to 5 mg/kg, iv administered as single bolus dose by HPLC. The series is classed as ADME, organism-based. Also noted: dose 4-5 mg/kg, route intravenous. Conditions: in vivo.
A short description of series [5]: Plasma concentration in BALB/c mouse at 4 to 5 mg/kg administered as inhalable bolus dose by HPLC. In kind it is ADME, organism-based. Details: dose 4-5 mg/kg. Conditions: inhaled or intranasal. In outline:
as §1

The nature of series [6]: Plasma concentration in BALB/c mouse at 4 to 5 mg/kg, iv administered as single bolus dose by HPLC. The series is classed as ADME, organism-based. Also noted: dose 4-5 mg/kg, route intravenous.
A short description of series [7]: Cmax in 10^6 mouse alveolar macrophages at 4 to 5 mg/kg, iv measured after 4 hrs by HPLC. The series is classed as ADME, organism-based, BALB/c, Macrophage. Also noted: dose 4-5 mg/kg, route intravenous. Conditions: in vivo. Summed up: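 After a 100 μg i.v. caudal-vein dose, four mice per time point underwent bronchoalveolar lavage with chilled saline plus 0.5 mM EDTA. Macrophages in the lavage were counted by hemocytometer and lysed, and drug was quantified by HPLC-UV per 10⁶ cells.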

Series [8] can be described thus: Elimination rate constant in human THP1 cells at 3 ug/ml after 10 mins by HPLC. In kind it is ADME, cell-based. Conditions: THP-1 cells.
Series [9] relates to Mus musculus. Nature of the series: (§2) Clearance in BALB/c mouse at 4 to 5 mg/kg administered as inhalable bolus dose by HPLC. In kind it is ADME, organism-based. Details: dose 4-5 mg/kg. Conditions: in vivo, inhaled_or_intranasal. Summed up:
as §1

Series [10] in a line: Cmax in 10^6 mouse alveolar macrophages at 4 to 5 mg/kg administered as inhalable dose measured 6 hrs postinhalation by HPLC. Details: dose 4-5 mg/kg. The note with it: in vivo, inhaled_or_intranasal. The series is classed as ADME, organism-based, Macrophage. In outline: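 Mice inhaled 100 μg drug as dry-powder microparticles. Four animals per time point were anesthetized, and lungs were lavaged with chilled saline containing 0.5 mM EDTA. Recovered alveolar macrophages were counted by hemocytometer and extracted. Drug was measured by HPLC-UV and expressed per 10⁶ cells.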

The test system of series [11] is Mus musculus. Nature of the series: Volume of distribution in BALB/c mouse at 4 to 5 mg/kg administered as inhalable bolus dose by HPLC. In kind it is ADME, organism-based. Also noted: dose 4-5 mg/kg. Conditions: in vivo, inhaled_or_intranasal. In outline:
as §1

The test system of series [12] is Mus musculus. Nature of the series: Volume of distribution in BALB/c mouse at 4 to 5 mg/kg, iv administered as single bolus dose by HPLC. In kind it is ADME, organism-based. Also noted: dose 4-5 mg/kg, route intravenous. The note with it: in vivo.
Series [13] is described as follows: Half life in BALB/c mouse serum at 4 to 5 mg/kg, iv administered as single bolus dose by HPLC. In kind it is ADME, organism-based. Details: dose 4-5 mg/kg, route intravenous.
A short description of series [14]: Half life in BALB/c mouse serum at 4 to 5 mg/kg administered as inhalable bolus dose by HPLC. The series is classed as ADME, organism-based. Details: dose 4-5 mg/kg. The note with it: inhaled or intranasal. In outline: as §1
The nature of series [15]: as §2. In kind it is ADME, organism-based. Details: dose 4-5 mg/kg. The note with it: BALB/c, in vivo, inhaled or intranasal. In outline:
as §1

Molecule `NNC(=O)c1ccncc1` [ISONIAZID] had a clearance in series [1] of 0.0738 mL/min. Moreover, the results for the AUC in series [2] and in series [4] were 55.34 µg/mL/h and 16.64 µg/mL/h, respectively. Besides, the k el at 10 min, 3 ug/ml in series [3] was 0.000102 s⁻¹; in series [8] it was 9.44e-06 s⁻¹. Also, the Cmax is 2370 ng/mL in [5], 3240 ng/mL in series [6], 0.29 µg in [7] and 0.56 µg in [10]. In [9], the CL was 63.9 mL/h. The Vz in [11] came to 1670 mL; in series [12], 41.34 mL.

Turning to `CO[C@H]1/C=C/O[C@@]2(C)Oc3c(C)c(O)c4c(c3C2=O)C2=NC3(CCN(CC(C)C)CC3)NC2=C(NC(=O)/C(C)=C\C=C\[C@H](C)[C@H](O)[C@@H](C)[C@@H](O)[C@@H](C)[C@H](OC(C)=O)[C@@H]1C)C4=O` [RIFABUTIN], the clearance in series [1] was 0.017 mL/min. Moreover, the half-life was 20.2 h in series [13] and 119 h in series [14]. Also, the AUC is 109.35 µg/mL/h in [2] and 90.82 µg/mL/h in [4]. Further, the k el at 10 min, 3 ug/ml is 1.67e-05 s⁻¹ in series [3] and 1.39e-06 s⁻¹ in series [8]. Also, the Cmax in [5] came to 1590 ng/mL; in series [6], 3470 ng/mL; in [7], 0.32 µg; in series [10], 1.65 µg. In addition, in [15], the CL/F is 0.195 mL/min. Moreover, the Vz in series [11] was 2308.84 mL; in [12], 29.52 mL.
